From ChEMBL document CHEMBL1130413, “Novel 3'-C/N-substituted 2',3'-beta-D-dideoxynucleosides as potential chemotherapeutic agents. 1. Thymidine derivatives: synthesis, structure, and broad spectrum antiviral properties” (J Med Chem, 1997) come the findings set out here.

≈ marks a conversion by molar mass, not a printed value. Where only a bound is given, the exact number is not on record here.

In assay [1] the test system is E6SM. In words: 50% Minimum inhibitory concentration which is required to reduce cytopathogenicity induced by (G) strain of HSV-2 virus on human E6SM cells. The assay is classed as functional. The essentials: (§1)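 Confluent cell monolayers infected with 100 CCID50 virus and left 1 h for adsorption. Residual virus then removed and compound added at serial dilutions (400, 200, 100 ... µg/mL). Value is the concentration giving 50% reduction of CPE.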
(Protection from cytopathic effect is a common read-out in antiviral testing.)

Assay [2] deals with HEL. In words: 50% Minimum inhibitory concentration which is required to reduce cytopathogenicity induced by (G) strain of HSV-2 virus on human embryonic HEL cells. In kind it is functional. An outline of the steps:
as §1

Assay [3] deals with HEL. Put plainly: 50% Minimum inhibitory concentration which is required to reduce cytopathogenicity induced by TK-(B2006) strain of HSV-1 virus on human embryonic HEL cells. The assay is classed as functional. The essentials:
as §1

The subject of assay [4] is HEL. In words: 50% Minimum inhibitory concentration which is required to reduce cytopathogenicity induced by (KOS) strain of HSV-1 virus on human embryonic HEL cells. The assay is classed as functional. The essentials: as §1
The subject of assay [5] is E6SM. Put plainly: 50% Minimum inhibitory concentration which is required to reduce cytopathogenicity induced by (KOS) strain of HSV-1 virus on human E6SM cells. The assay is classed as functional. The essentials: as §1
The subject of assay [6] is E6SM. In words: 50% Minimum inhibitory concentration which is required to reduce cytopathogenicity induced by (Lyons) strain of HSV-2 virus on human E6SM cells. The assay is classed as functional. The essentials:
as §1

In assay [7] the test system is E6SM. In words: 50% Minimum inhibitory concentration which is required to reduce cytopathogenicity induced by (196) strain of HSV-2 virus on human E6SM cells. The assay is classed as functional. The essentials: as §1
The subject of assay [8] is E6SM. In words: 50% Minimum inhibitory concentration which is required to reduce cytopathogenicity induced by (F) strain of HSV-1 virus on human E6SM cells. The assay is classed as functional. The essentials: as §1
The test system of assay [9] is E6SM. Put plainly: 50% Minimum inhibitory concentration which is required to reduce cytopathogenicity induced by TK-(B2006) strain of HSV-1 virus on human E6SM cells. In kind it is functional. The essentials:
as §1

For assay [10], the system named is E6SM. Put plainly: 50% Minimum inhibitory concentration which is required to reduce cytopathogenicity induced by (Mc Intyre) strain of HSV-1 virus on human E6SM cells. The assay is classed as functional. An outline of the steps:
as §1

Assay [11] has as its system HEL. In words: 50% Minimum inhibitory concentration which is required to reduce cytopathogenicity induced by (Mc Intyre) strain of HSV-1 virus on human embryonic HEL cells. The assay is classed as functional. The essentials: as §1
Assay [12] in a line: Minimum cytotoxic concentration which causes microscopically detectable alteration of normal cell morphology after 2 days of incubation. The assay is classed as functional. The following applies: 48 h. An outline of the steps: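 Uninfected E6SM cells exposed to compound for 2 days. Minimum concentration giving a microscopically detectable change in normal cell morphology recorded.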

Assay [13] relates to HEL. In words: 50% Minimum inhibitory concentration which is required to reduce cytopathogenicity induced by (Lyons) strain of HSV-2 virus on human embryonic HEL cells. The assay is classed as functional. The essentials: as §1
Assay [14] concerns MT4. In words: 50% effective concentration of compound which is required to protect human MT-4 cells against cytopathogenicity of HIV-2. The assay is classed as functional, cell-based.
Assay [15] deals with MT4. In words: Cytotoxic concentration which is required to reduce human MT-4 cell viability by 50%. In kind it is functional.
In assay [16] the test system is CEM-TK(-). Put plainly: Cytotoxic concentration which is required to reduce CEM/TK- cell viability by 50%. The assay is classed as functional. The following applies: Homo sapiens.
The nature of assay [17]: Selectivity index of HIV-1 and HIV-2 with respect to CEM cells. The assay is classed as functional, CCRF-CEM. The essentials:
(§2)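 Selectivity index calculated as average CC50 divided by average EC50. Each average comes from two independent experiments, using HIV-1 (IIIB) and HIV-2 (ROD) in CEM or MT-4 cells.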

Assay [18] has as its system CCRF-CEM. In words: 50% effective concentration of compound which is required to protect human CEM cells against HIV-2 induced giant cell formation. The assay is classed as functional, cell-based. An outline of the steps:
(§3)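 CEM cells at 250000–300000 cells/mL infected with HIV-1 (IIIB) or HIV-2 (ROD) at 100 CCID50/mL. Infected cells mixed with serial compound dilutions and incubated 4 days at 37 °C. Syncytium (giant cell) formation then scored. Values averaged over two independent experiments.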

The test system of assay [19] is CEM-TK(-). Put plainly: 50% effective concentration of compound which is required to protect Thymidine kinase deficient human CEM (CEM/TK-) cells against HIV-2. The assay is classed as functional, cell-based.
Assay [20] can be described thus: Selectivity index of HIV-1 and HIV-2 with respect to MT-4 cells. In kind it is functional, MT4. An outline of the steps:
as §2

The subject of assay [21] is MT4. Put plainly: 50% effective concentration of compound which is required to protect human MT-4 cells against cytopathogenicity of HIV-1. The assay is classed as functional, cell-based.
For assay [22], the system named is CCRF-CEM. Put plainly: Cytotoxic concentration which is required to reduce human CEM cell viability by 50%. In kind it is functional. An outline of the steps:
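Human CEM or Molt-4 cells seeded at 7.5 × 10^5 cells/mL with varying compound concentrations. Incubated 3 days at 37 °C in humidified CO2. Viable cells counted with a Coulter counter. Value is the concentration reducing viable cell number by 50%.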

Assay [23] deals with CCRF-CEM. Put plainly: 50% effective concentration of compound which is required to protect human CEM cells against HIV-1 induced giant cell formation. In kind it is functional, cell-based. The essentials:
as §3

`O=c1[nH]c(=O)n([C@H]2C[C@H](O)[C@@H](CO)O2)cc1/C=C/Br` [BRIVUDINE]: the MIC in assay [1] is 90 µg/mL (≈ 270 µM); in [2], 30 µg/mL (≈ 90.1 µM); in assay [3], 50 µg/mL (≈ 150 µM); in [4], 0.005 µg/mL (≈ 0.015 µM); in [5], 0.007 µg/mL (≈ 0.021 µM); in assay [6], more than 400 µg/mL. For the same compound, the MIC in assay [7] is more than 400 µg/mL; in assay [8], 0.02 µg/mL (≈ 0.06 µM); in assay [9] it was 10 µg/mL (≈ 30 µM); in assay [10] it was 90 µg/mL (≈ 270 µM); in assay [11] it was 0.003 µg/mL (≈ 0.00901 µM); in assay [13] it was 5 µg/mL (≈ 15 µM). Further, the MCC in assay [12] is more than 300 µg/mL.

Consider `Nc1nc2c(ncn2COC(CO)CO)c(=O)[nH]1` [GANCICLOVIR], for which the MIC was determined as 0.002 µg/mL (≈ 0.00784 µM) in assay [1]; 0.001 µg/mL (≈ 0.00392 µM) in [5]; 0.002 µg/mL (≈ 0.00784 µM) in assay [6]; 0.006 µg/mL (≈ 0.0235 µM) in [7]; 0.002 µg/mL (≈ 0.00784 µM) in assay [8]; 5 µg/mL (≈ 19.6 µM) in assay [9]. The same compound gave an MIC in assay [10] of 0.003 µg/mL (≈ 0.0118 µM). This compound registered an MCC in [12] of more than 100 µg/mL.

For the compound `NC(=O)c1ncn([C@@H]2O[C@H](CO)[C@@H](O)[C@H]2O)n1` [RIBAVIRIN], the MIC in [1] is 50 µg/mL (≈ 205 µM); in [5], 60 µg/mL (≈ 246 µM); in [6] it was 100 µg/mL (≈ 409 µM); in [7] it was 150 µg/mL (≈ 614 µM); in assay [8], 80 µg/mL (≈ 328 µM); in [9] it was 150 µg/mL (≈ 614 µM). This compound also displayed an MIC in [10] of 90 µg/mL (≈ 369 µM). The MCC in assay [12] is more than 400 µg/mL.

Consider `Cc1cn([C@H]2C[C@H](N=[N+]=[N-])[C@@H](CO)O2)c(=O)[nH]c1=O` [ZIDOVUDINE], for which the EC50 – broadly, the concentration needed to bring the measured effect to its halfway point – in assay [14] was 0.0007 µg/mL (≈ 0.00262 µM); in assay [18], 0.0009 µg/mL (≈ 0.00337 µM); in assay [19], more than 25 µg/mL; in [21] it was 0.0005 µg/mL (≈ 0.00187 µM); in assay [23] it was 0.0007 µg/mL (≈ 0.00262 µM). Further, the 50% cytotoxic concentration (CC50) – broadly, the concentration that lowers cell viability or growth by half – in [15] is 1.5 µg/mL (≈ 5.61 µM); in assay [16], more than 200 µg/mL; in [22], more than 100 µg/mL. Further, the results for the Selectivity index in [17] and in assay [20] were more than 100000 and 3000, respectively.
